Experimental data taken from ChEMBL document CHEMBL4715736, “Identification of anticancer agents based on the thieno[2,3-b]pyridine and 1H-pyrazole molecular scaffolds” (2016).

Experiments:
Assay type in all cases: functional
Settings in all cases: read-out: Activity
OVCAR-5 = experiment: Growth inhibition of human OVCAR-5 cells assessed as cell growth at 10 uM incubated for 48 hrs by sulforhodamine B assay relative to control
Summary of the method: (§1)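 Run by the NCI Developmental Therapeutics Program as part of its 60-line human tumour panel. Each compound tested at a single 10 µM dose. Growth expressed as % relative to untreated control cells (100%).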

Malme-3M = experiment: Growth inhibition of human Malme-3M cells assessed as cell growth at 10 uM incubated for 48 hrs by sulforhodamine B assay relative to control
Summary of the method: (§2)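 Submitted to the NCI Developmental Therapeutics Program for the NCI60 human tumour cell line panel. First screen at a single 10 µM concentration. Read-out is growth relative to untreated control cells set at 100%.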

OVCAR-4 = experiment: Growth inhibition of human OVCAR-4 cells assessed as cell growth at 10 uM incubated for 48 hrs by sulforhodamine B assay relative to control; summary of the method: as §1
SW-620 = experiment: Growth inhibition of human SW-620 cells assessed as cell growth at 10 uM incubated for 48 hrs by sulforhodamine B assay relative to control; summary of the method: as §1
NCI-H322M = experiment: Growth inhibition of human NCI-H322M cells assessed as cell growth at 10 uM incubated for 48 hrs by sulforhodamine B assay relative to control; summary of the method: as §2
HL-60(TB) = experiment: Growth inhibition of human HL-60(TB) cells assessed as cell growth at 10 uM incubated for 48 hrs by sulforhodamine B assay relative to control
Summary of the method: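 Screened by the NCI Developmental Therapeutics Program on its panel of 60 human tumour cell lines. Compounds were first tested at a single 10 µM dose, and compounds active there went to dose-response curves. Growth is expressed relative to untreated control (100%). GI50 (50% of maximal proliferation inhibition) and TGI (total growth inhibition) were derived from the dose-response data.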

NCI-H226 = experiment: Growth inhibition of human NCI-H226 cells assessed as cell growth at 10 uM incubated for 48 hrs by sulforhodamine B assay relative to control; summary of the method: as §2
SF-539 = experiment: Growth inhibition of human SF-539 cells assessed as cell growth at 10 uM incubated for 48 hrs by sulforhodamine B assay relative to control; summary of the method: as §1
NCI/ADR-RES = experiment: Growth inhibition of human NCI/ADR-RES cells assessed as cell growth at 10 uM incubated for 48 hrs by sulforhodamine B assay relative to control; summary of the method: as §2
DU-145 = experiment: Growth inhibition of human DU-145 cells assessed as cell growth at 10 uM incubated for 48 hrs by sulforhodamine B assay relative to control
Summary of the method: (§3)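 NCI Developmental Therapeutics Program NCI60 panel. Compounds that were active in the 10 µM one-dose screen went on to dose–response testing. Growth at each concentration is expressed relative to untreated control (100%). GI50 (concentration giving 50% of maximal inhibition of proliferation) and TGI (concentration giving total growth inhibition) were derived from the curves.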

SK-MEL-28 = experiment: Growth inhibition of human SK-MEL-28 cells assessed as cell growth at 10 uM incubated for 48 hrs by sulforhodamine B assay relative to control; summary of the method: as §1
MCF7 = experiment: Growth inhibition of human MCF7 cells assessed as cell growth at 10 uM incubated for 48 hrs by sulforhodamine B assay relative to control; summary of the method: as §2
SR = experiment: Growth inhibition of human SR cells assessed as cell growth at 10 uM incubated for 48 hrs by sulforhodamine B assay relative to control; summary of the method: as §1
HCT-116 = experiment: Growth inhibition of human HCT-116 cells assessed as cell growth at 10 uM incubated for 48 hrs by sulforhodamine B assay relative to control; summary of the method: as §2
LOX IMVI = experiment: Growth inhibition of human LOX IMVI cells assessed as cell growth at 10 uM incubated for 48 hrs by sulforhodamine B assay relative to control; summary of the method: as §2
MDA-MB-435 = experiment: Growth inhibition of human MDA-MB-435 cells assessed as cell growth at 10 uM incubated for 48 hrs by sulforhodamine B assay relative to control; summary of the method: as §2
Hs-578T = experiment: Growth inhibition of human Hs-578T cells assessed as cell growth at 10 uM incubated for 48 hrs by sulforhodamine B assay relative to control; summary of the method: as §2
RPMI-8226 = experiment: Growth inhibition of human RPMI-8226 cells assessed as cell growth at 10 uM incubated for 48 hrs by sulforhodamine B assay relative to control; summary of the method: as §1
786-0 = experiment: Growth inhibition of human 786-0 cells assessed as cell growth at 10 uM incubated for 48 hrs by sulforhodamine B assay relative to control; summary of the method: as §3
SN12C = experiment: Growth inhibition of human SN12C cells assessed as cell growth at 10 uM incubated for 48 hrs by sulforhodamine B assay relative to control; summary of the method: as §1
RXF 393 = experiment: Growth inhibition of human RXF 393 cells assessed as cell growth at 10 uM incubated for 48 hrs by sulforhodamine B assay relative to control; summary of the method: as §1
HCC 2998 = experiment: Growth inhibition of human HCC 2998 cells assessed as cell growth at 10 uM incubated for 48 hrs by sulforhodamine B assay relative to control; summary of the method: as §3
PC-3 = experiment: Growth inhibition of human PC-3 cells assessed as cell growth at 10 uM incubated for 48 hrs by sulforhodamine B assay relative to control; summary of the method: as §1
NCI-H460 = experiment: Growth inhibition of human NCI-H460 cells assessed as cell growth at 10 uM incubated for 48 hrs by sulforhodamine B assay relative to control; summary of the method: as §2
OVCAR-3 = experiment: Growth inhibition of human OVCAR-3 cells assessed as cell growth at 10 uM incubated for 48 hrs by sulforhodamine B assay relative to control; summary of the method: as §1
UO-31 = experiment: Growth inhibition of human UO-31 cells assessed as cell growth at 10 uM incubated for 48 hrs by sulforhodamine B assay relative to control; summary of the method: as §1
SK-MEL-5 = experiment: Growth inhibition of human SK-MEL-5 cells assessed as cell growth at 10 uM incubated for 48 hrs by sulforhodamine B assay relative to control; summary of the method: as §1
MDA-MB-468 = experiment: Growth inhibition of human MDA-MB-468 cells assessed as cell growth at 10 uM incubated for 48 hrs by sulforhodamine B assay relative to control; summary of the method: as §2
SF-295 = experiment: Growth inhibition of human SF-295 cells assessed as cell growth at 10 uM incubated for 48 hrs by sulforhodamine B assay relative to control; summary of the method: as §1
ACHN = experiment: Growth inhibition of human ACHN cells assessed as cell growth at 10 uM incubated for 48 hrs by sulforhodamine B assay relative to control
Summary of the method: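 NCI Developmental Therapeutics Program NCI60 human tumour cell line panel, one-dose primary screen with every compound at 10 µM. Growth is expressed as % of untreated control cells (100%).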

KM12 = experiment: Growth inhibition of human KM12 cells assessed as cell growth at 10 uM incubated for 48 hrs by sulforhodamine B assay relative to control; summary of the method: as §2
MOLT-4 = experiment: Growth inhibition of human MOLT-4 cells assessed as cell growth at 10 uM incubated for 48 hrs by sulforhodamine B assay relative to control; summary of the method: as §2
T47D = experiment: Growth inhibition of human T47D cells assessed as cell growth at 10 uM incubated for 48 hrs by sulforhodamine B assay relative to control; summary of the method: as §1

SMILES | growth at 10 µM (Malme-3M) | growth at 10 µM (OVCAR-4) | growth at 10 µM (SW-620) | growth at 10 µM (NCI-H322M) | growth at 10 µM (HL-60(TB)) | growth at 10 µM (NCI-H226) | growth at 10 µM (SF-539) | growth at 10 µM (NCI/ADR-RES) | growth at 10 µM (DU-145) | growth at 10 µM (SK-MEL-28) | growth at 10 µM (MCF7) | growth at 10 µM (SR) | growth at 10 µM (HCT-116) | growth at 10 µM (LOX IMVI) | growth at 10 µM (MDA-MB-435) | growth at 10 µM (Hs-578T) | growth at 10 µM (RPMI-8226) | growth at 10 µM (786-0) | growth at 10 µM (SN12C) | growth at 10 µM (RXF 393) | further results
CC1(C)CCc2cc(-c3ccn(S(=O)(=O)c4ccc(C(F)(F)F)cc4)n3)ccc2O1 | 97.3% | 71.3% | 90.2% | 105% | 117% | 75.6% | 94.6% | 92.4% | 103% | 99.6% | 84.9% | 69.8% | 80.6% | 98.6% | 96.6% | 101% | 76.6% | 82.5% | 97.3% | 84.2% | growth at 10 µM (OVCAR-5): 95.7%; growth at 10 µM (HCC 2998): 94.4%; growth at 10 µM (PC-3): 76.6%; growth at 10 µM (NCI-H460): 92%; growth at 10 µM (OVCAR-3): 104%; growth at 10 µM (UO-31): 80.2%; growth at 10 µM (SK-MEL-5): 90.7%; growth at 10 µM (MDA-MB-468): 64.2%; growth at 10 µM (SF-295): 87.3%; growth at 10 µM (ACHN): 101%; growth at 10 µM (KM12): 98%; growth at 10 µM (MOLT-4): 78.7%; growth at 10 µM (T47D): 63.9%
COc1ccc(S(=O)(=O)n2ccc(-c3ccc(OC(C)C)cc3)n2)cc1 | 107% | 67.7% | 86.3% | 99.3% | 90.3% | 78.8% | 97% | 81.3% | 94.3% | 95.3% | 93.8% | 75.7% | 79% | 94.1% | 94.6% | 95.5% | 70.7% | 81.1% | 90.6% | 100% | growth at 10 µM (OVCAR-5): 80.7%; growth at 10 µM (HCC 2998): 103%; growth at 10 µM (PC-3): 73.2%; growth at 10 µM (NCI-H460): 84.5%; growth at 10 µM (OVCAR-3): 90.4%; growth at 10 µM (UO-31): 76.4%; growth at 10 µM (SK-MEL-5): 91.9%; growth at 10 µM (MDA-MB-468): 68.7%; growth at 10 µM (SF-295): 90%; growth at 10 µM (ACHN): 95.8%; growth at 10 µM (KM12): 92%; growth at 10 µM (MOLT-4): 86.9%; growth at 10 µM (T47D): 72.3%
Cc1ccc(NC(=O)c2sc3nc4c(cc3c2N)C(=O)CCC4)cc1C | 47% | 32% | 15% | 35% | -21% | 56% | -18% | 9% | 8.18% | 37.3% | 10.7% | 11% | 23% | 39.2% | -67% | 18% | -2% | 29% | 35% | -18% | growth at 10 µM (OVCAR-5): 21%; growth at 10 µM (HCC 2998): 10%; growth at 10 µM (NCI-H460): 4%; growth at 10 µM (OVCAR-3): -17%; growth at 10 µM (UO-31): 45%; growth at 10 µM (SK-MEL-5): 16%; growth at 10 µM (MDA-MB-468): 4%; growth at 10 µM (SF-295): 8.72%; growth at 10 µM (ACHN): 43%; growth at 10 µM (KM12): 19.5%; growth at 10 µM (MOLT-4): 27.6%; growth at 10 µM (T47D): 24.1%
CN1CCc2nc3sc(C(N)=O)c(N)c3c(-c3cccs3)c2C1 | 16% | 41% | 7% | 15% | -18% | 11% | -18% | 19% | 10% | -2% | 12% | -11% | 6% | 3% | 10% | 6% | 12% | 19% | 11% | -43% | growth at 10 µM (HCC 2998): 14%; growth at 10 µM (PC-3): 21%; growth at 10 µM (NCI-H460): 6%; growth at 10 µM (OVCAR-3): -22%; growth at 10 µM (UO-31): 11%; growth at 10 µM (SK-MEL-5): -25%; growth at 10 µM (MDA-MB-468): -35%; growth at 10 µM (SF-295): 10%; growth at 10 µM (KM12): 7%; growth at 10 µM (MOLT-4): 9%; growth at 10 µM (T47D): 8%
